From ChEMBL document CHEMBL1123129, “Hypolipidemic activity of indan-1,3-dione derivatives in rodents” (J Med Chem, 1985) come the findings set out here.

The subject of data set [1] is Rattus norvegicus. In words: Compound was evaluated for the hypolipidemic activity at 20 mg/kg per day orally for 14 days on protein content in rat feces. It is filed as functional. The conditions noted are these: route oral. Summed up: (§1)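 Male Sprague–Dawley rats were dosed orally for 14 days. Liver, small intestine and a 24-h fecal collection were lipid-extracted. Extracts were assayed for cholesterol (modified Liebermann–Burchard), triglyceride (enzymatic kit), neutral lipids, phospholipids and protein. Values are % of 1% CMC vehicle control, mean ± SD, N = 6.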

Data set [2] deals with T1, ATP-citrate synthase (Mus musculus) (UniProt Q91V92).
T1 sequence (whole entry): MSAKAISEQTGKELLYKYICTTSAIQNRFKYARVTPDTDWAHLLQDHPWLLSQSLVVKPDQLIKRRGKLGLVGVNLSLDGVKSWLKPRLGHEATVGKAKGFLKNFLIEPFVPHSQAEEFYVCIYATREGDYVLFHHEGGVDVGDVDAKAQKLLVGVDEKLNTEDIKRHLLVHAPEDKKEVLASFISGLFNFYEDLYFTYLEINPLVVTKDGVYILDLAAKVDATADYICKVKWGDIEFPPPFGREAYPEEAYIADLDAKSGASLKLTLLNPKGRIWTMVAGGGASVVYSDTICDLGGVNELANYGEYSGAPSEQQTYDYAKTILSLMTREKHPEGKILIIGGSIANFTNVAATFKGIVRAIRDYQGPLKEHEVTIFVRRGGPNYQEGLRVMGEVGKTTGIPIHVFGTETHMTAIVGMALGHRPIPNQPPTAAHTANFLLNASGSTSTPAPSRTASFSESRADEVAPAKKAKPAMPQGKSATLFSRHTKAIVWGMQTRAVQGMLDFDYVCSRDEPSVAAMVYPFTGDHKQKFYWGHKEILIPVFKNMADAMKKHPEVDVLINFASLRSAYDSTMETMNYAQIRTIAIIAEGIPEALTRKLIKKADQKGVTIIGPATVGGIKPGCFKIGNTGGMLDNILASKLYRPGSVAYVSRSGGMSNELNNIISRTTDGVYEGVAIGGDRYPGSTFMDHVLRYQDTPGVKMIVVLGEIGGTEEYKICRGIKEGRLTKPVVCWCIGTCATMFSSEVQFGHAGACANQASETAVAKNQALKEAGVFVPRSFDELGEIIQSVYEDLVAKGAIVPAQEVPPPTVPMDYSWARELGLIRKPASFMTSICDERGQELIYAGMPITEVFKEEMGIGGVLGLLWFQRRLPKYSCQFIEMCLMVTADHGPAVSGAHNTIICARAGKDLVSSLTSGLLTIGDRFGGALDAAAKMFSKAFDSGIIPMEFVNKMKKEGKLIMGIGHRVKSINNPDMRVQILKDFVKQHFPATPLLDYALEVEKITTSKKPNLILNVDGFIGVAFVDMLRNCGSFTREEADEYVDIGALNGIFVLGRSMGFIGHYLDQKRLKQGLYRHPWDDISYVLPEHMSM
In words: In Vivo effect for the hypolipidemic activity on ATP-Citrate Lyase in CF1 mice after 16 days administered orally at a dose of 60 mg/kg. Also on record: dose 60 mg/kg. It is filed as organism-based. Summed up: (§2)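 CF1 male mice are dosed orally at 10–60 mg/kg per day for 16 days, with 1% CMC as the control vehicle. Liver is homogenized at 10% in 0.25 M sucrose + 0.001 M EDTA, pH 7.2. Enzymes are assayed by literature methods, with Lowry protein. Activity is given as % of control (X ± SD, N = 6), with p from Student's t test.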

Data set [3] concerns Mus musculus. In words: In Vivo effect for the hypolipidemic activity on phosphatidate phosphohydrolase in CF1 mice after 16 days administered orally at a dose of 20 mg/kg. The data set is classed as organism-based. Details: dose 20 mg/kg. Summed up: as §2
Data set [4] deals with Rattus norvegicus. The experiment in a line: Compound was evaluated for the hypolipidemic activity at 20 mg/kg per day orally for 14 days on neutral lipids content in rat HDL. It is filed as functional. The conditions noted are these: route oral. In a few lines: (§3)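 Male Sprague–Dawley rats (~300 g) were dosed orally each day. Blood was drawn from the abdominal vein. Lipoprotein fractions (chylomicron, VLDL, LDL, HDL) were separated by the Hatch–Lees and Havel methods. Each fraction was assayed for cholesterol, triglyceride (enzymatic kit), neutral lipids, phospholipids and Lowry protein. Values are % of 1% CMC vehicle control, N = 6.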

Data set [5] relates to Rattus norvegicus. The experiment in a line: Compound was evaluated for the hypolipidemic activity at 20 mg/kg per day orally for 14 days on protein content in rat small intestine. The data set is classed as functional. The conditions noted are these: route oral. Summed up: as §1
The subject of data set [6] is Rattus norvegicus. The experiment in a line: Compound was evaluated for the hypolipidemic activity at 20 mg/kg per day orally for 14 days on phospholipids content in rat lipoprotein chylomicron. The data set is classed as functional. The conditions noted are these: route oral. Summed up: as §3
The subject of data set [7] is Rattus norvegicus. The experiment in a line: Compound was evaluated for the hypolipidemic activity at 20 mg/kg per day orally for 14 days on protein content in rat LDL. The data set is classed as functional. The note with it: route oral. Summed up: as §3
For data set [8], the system named is Mus musculus. The experiment in a line: In Vivo effect for the hypolipidemic activity on Acetyl-coenzyme A synthetase in CF1 mice after 16 days of oral administration at a dose of 10 mg/kg. It is filed as functional. Summed up:
as §2

The species named for data set [9] is Mus musculus. In words: In Vitro evaluation for the CF1 liver enzyme activity on phosphatidate phosphohydrolase at concentration 200 uM. Summed up:
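Mouse liver enzymes assayed in vitro on 10% homogenates of CF1 male mouse liver, with test drug added at 50–200 μM. Each enzyme follows a published procedure. Protein is measured by Lowry. Activity is given as % of untreated control (X ± SD, N = 6).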

In data set [10] the test system is Mus musculus. The experiment in a line: Hypolipidemic activity in CF1 male mice at a dose of 20 mg/kg per day, serum cholesterol measured on the 16th day. It is filed as functional. Summed up: (§4)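 CF1 male mice (~30 g) were given 20 mg/kg per day ip at 11:00 a.m.; N = 6 per group. Tail-vein serum was collected in nonheparinized microcapillaries. Cholesterol was measured on days 9 and 16 by modified Liebermann–Burchard on duplicate 25 µL samples. Triglyceride was measured on day 16 in a separate group, duplicate 50 µL. Values are % control ± SD; Student's t test.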

For data set [11], the target named is Acetyl-CoA carboxylase 1 (Mus musculus) (UniProt Q5SWU9). The experiment in a line: In Vitro evaluation for the CF1 liver enzyme activity on Acetyl-CoA carboxylase at concentration 200 uM. Summed up:
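Liver was taken from CF1 male mice and made into 10% homogenates, which were incubated with test compound at 50, 100 or 200 µM. Each enzyme was assayed by its literature method, and protein was measured by Lowry. N = 6. Activity is expressed as % of untreated control ± SD.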

In data set [12] the test system is Rattus norvegicus. In words: Compound was evaluated for the hypolipidemic activity at 20 mg/kg per day orally for 14 days on lipid content in rat liver. The note with it: route oral. It is filed as functional. In a few lines:
as §1

Data set [13] concerns Mus musculus. The experiment in a line: Hypolipidemic activity in CF1 male mice at a dose of 20 mg/kg per day, serum triglyceride measured on the 16th day. It is filed as functional. In a few lines: as §4
In data set [14] the target is Cholesterol 7-alpha-hydroxylase (Cytochrome P450 7A1) (Mus musculus, UniProt Q64505). The experiment in a line: In vivo effect on Cholesterol 7-alpha-hydroxylase activity in CF1 mice after 16 days at 60 mg/kg oral dose. Details: dose 60 mg/kg, route oral. The note with it: read-out: Control. It is filed as functional, organism-based. Summed up:
as §2

Sequence of Cholesterol 7-alpha-hydroxylase (Cytochrome P450 7A1) (Q64505 whole entry): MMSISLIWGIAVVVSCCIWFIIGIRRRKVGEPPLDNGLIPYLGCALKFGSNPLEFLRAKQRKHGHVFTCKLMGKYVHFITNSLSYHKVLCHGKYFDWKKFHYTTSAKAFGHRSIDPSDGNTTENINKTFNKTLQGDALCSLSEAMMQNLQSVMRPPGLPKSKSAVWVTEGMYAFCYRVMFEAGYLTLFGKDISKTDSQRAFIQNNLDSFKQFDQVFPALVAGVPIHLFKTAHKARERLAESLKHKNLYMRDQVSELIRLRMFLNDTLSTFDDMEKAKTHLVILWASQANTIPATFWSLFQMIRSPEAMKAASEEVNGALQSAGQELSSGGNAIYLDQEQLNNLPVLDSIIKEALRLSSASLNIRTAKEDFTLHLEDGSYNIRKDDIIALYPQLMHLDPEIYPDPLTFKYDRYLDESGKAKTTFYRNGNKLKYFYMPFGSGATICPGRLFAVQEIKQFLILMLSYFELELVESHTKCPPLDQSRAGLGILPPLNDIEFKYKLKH

Consider `COc1ccc(C2C(=O)c3ccccc3C2=O)cc1` [ANISINDIONE], for which the Control in the data set on Rattus norvegicus [1] is 99%; in data set [2] it was 93%; with Mus musculus [3], 35%; with Rattus norvegicus [4], 113%; with Rattus norvegicus [5], 102%; in the data set on Rattus norvegicus [6], 135%. In addition, the Control came to 95% in the data set with Rattus norvegicus [7]; 83% with Mus musculus [8]; 11% in the data set filed under Mus musculus [9]; 67% in data set [11]; 98% in the data set on Rattus norvegicus [12]. The “Serum cholesterol, % of control” value with Mus musculus [10] is listed as 59%. Moreover, the “Serum triglyceride, % of control” value with Mus musculus [13] came out at 42%. Further, the activity at 384 h in data set [14] turned out to be 60%.
